Assay results: ChEMBL document CHEMBL2176962, “Repositioning HIV-1 integrase inhibitors for cancer therapeutics: 1,6-naphthyridine-7-carboxamide as a promising scaffold with drug-like properties” (J Med Chem, 2012)
The source made the active and inactive calls. The calls are words filed in the database; no cut-off is given here.

Tests used:
[1] = biological target: Proto-oncogene tyrosine-protein kinase Src (Homo sapiens) (UniProt P12931); experiment: Inhibition of SRC at 10 uM incubated for 60 mins using poly(Glu,Tyr)4:1 substrate and 10 uM ATP by ELISA
Sequence of Proto-oncogene tyrosine-protein kinase Src (Homo sapiens) (P12931 2-536 limits assumed): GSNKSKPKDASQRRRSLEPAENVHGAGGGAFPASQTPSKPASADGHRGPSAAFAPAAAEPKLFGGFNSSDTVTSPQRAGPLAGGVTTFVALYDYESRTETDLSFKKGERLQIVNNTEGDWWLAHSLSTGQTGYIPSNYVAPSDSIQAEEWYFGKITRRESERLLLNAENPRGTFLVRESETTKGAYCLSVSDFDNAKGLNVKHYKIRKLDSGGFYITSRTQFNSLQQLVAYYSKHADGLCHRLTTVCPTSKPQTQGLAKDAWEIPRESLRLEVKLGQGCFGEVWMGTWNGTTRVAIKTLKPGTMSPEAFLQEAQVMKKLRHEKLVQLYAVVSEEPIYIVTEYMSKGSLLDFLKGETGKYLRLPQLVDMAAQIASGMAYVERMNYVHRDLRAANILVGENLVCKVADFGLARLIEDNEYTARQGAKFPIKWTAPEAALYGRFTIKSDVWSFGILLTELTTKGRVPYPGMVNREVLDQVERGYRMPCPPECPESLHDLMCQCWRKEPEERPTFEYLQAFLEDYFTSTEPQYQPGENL
How it was run: (§1)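 ELISA with Poly(Glu,Tyr)4:1 (20 μg/mL) precoated as substrate and 10 μM ATP, in 50 mM HEPES pH 7.4, 20 mM MgCl2, 0.1 mM MnCl2, 0.2 mM Na3VO4, 1 mM DTT. Compound was tested at 10 μM, in duplicate. Kinase reaction ran 60 min at 37 °C. Phosphotyrosine was detected with PY99 and HRP anti-mouse IgG, developed with o-phenylenediamine/H2O2, stopped with H2SO4 and read at 492 nm. Inhibition = [1 − A492 treated/A492 control] × 100%. References: lapatinib (ErbB2) and PP2 (Src), each at 10 μM.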

MDA-MB-435 [2] = experiment: Inhibition of colony formation in human MDA-MB-435 cells at 10 uM treated continuously for 7 days by crystal violet staining based colony formation assay; type: functional, cell-based
How it was run: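 MDA-MB-435 cells (500 per well) were adhered overnight and treated with compound at 10 μM, or across a dose range. The methods describe a 24 h treatment, then PBS washing and 7–10 days regrowth; the figure legend describes continuous 7-day treatment. Colonies were fixed and stained with 2% crystal violet containing 1% glutaraldehyde, then imaged.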

LNCaP = experiment: Cytotoxicity against human LNCAP cells incubated for 72 hrs by MTT assay; type: functional, cell-based
How it was run: (§2)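 Cells were kept in DMEM (MDA-MB-435, MCF7, LNCaP) or RPMI (HT29, HCT116) with 10% heat-inactivated FBS and 2 mM L-glutamine, subconfluent and in exponential growth. They were seeded, allowed to adhere overnight, then exposed continuously to compound (10 mM DMSO stock) for 72 h. MTT was added to 0.3 mg/mL final for 3–4 h at 37 °C, formazan was dissolved in DMSO, and absorbance was read at 570 nm. Runs were in triplicate; IC50 came from log concentration versus percent cell kill.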

HT-29 = experiment: Cytotoxicity against human HT-29 cells incubated for 72 hrs by MTT assay; type: functional, cell-based; details: HT-29, 72 h; how it was run: as §2
MCF7 = experiment: Cytotoxicity against human MCF7 cells incubated for 72 hrs by MTT assay; type: functional, cell-based; details: MCF7, 72 h; how it was run: as §2
SK-BR-3 = experiment: Cytotoxicity against human SKBR3 cells incubated for 72 hrs by MTT assay; type: functional, cell-based; details: SK-BR-3, 72 h
HCT-116 [3] = experiment: Cytotoxicity against p53 expressing human HCT116 cells incubated for 72 hrs by MTT assay; type: functional, cell-based; details: HCT-116, 72 h; how it was run: as §2
HCT-116 [4] = experiment: Cytotoxicity against p53 deficient human HCT116 cells incubated for 72 hrs by MTT assay; type: functional, cell-based; details: HCT-116, 72 h; how it was run: as §2
MDA-MB-435 [5] = experiment: Cytotoxicity against human MDA-MB-435 cells incubated for 72 hrs by MTT assay; type: functional, cell-based; details: MDA-MB-435, 72 h; how it was run: as §2
[6] = biological target: Vascular endothelial growth factor receptor 2 (Homo sapiens) (UniProt P35968); details: at 10 µM
Sequence of Vascular endothelial growth factor receptor 2 (Homo sapiens) (P35968 whole entry): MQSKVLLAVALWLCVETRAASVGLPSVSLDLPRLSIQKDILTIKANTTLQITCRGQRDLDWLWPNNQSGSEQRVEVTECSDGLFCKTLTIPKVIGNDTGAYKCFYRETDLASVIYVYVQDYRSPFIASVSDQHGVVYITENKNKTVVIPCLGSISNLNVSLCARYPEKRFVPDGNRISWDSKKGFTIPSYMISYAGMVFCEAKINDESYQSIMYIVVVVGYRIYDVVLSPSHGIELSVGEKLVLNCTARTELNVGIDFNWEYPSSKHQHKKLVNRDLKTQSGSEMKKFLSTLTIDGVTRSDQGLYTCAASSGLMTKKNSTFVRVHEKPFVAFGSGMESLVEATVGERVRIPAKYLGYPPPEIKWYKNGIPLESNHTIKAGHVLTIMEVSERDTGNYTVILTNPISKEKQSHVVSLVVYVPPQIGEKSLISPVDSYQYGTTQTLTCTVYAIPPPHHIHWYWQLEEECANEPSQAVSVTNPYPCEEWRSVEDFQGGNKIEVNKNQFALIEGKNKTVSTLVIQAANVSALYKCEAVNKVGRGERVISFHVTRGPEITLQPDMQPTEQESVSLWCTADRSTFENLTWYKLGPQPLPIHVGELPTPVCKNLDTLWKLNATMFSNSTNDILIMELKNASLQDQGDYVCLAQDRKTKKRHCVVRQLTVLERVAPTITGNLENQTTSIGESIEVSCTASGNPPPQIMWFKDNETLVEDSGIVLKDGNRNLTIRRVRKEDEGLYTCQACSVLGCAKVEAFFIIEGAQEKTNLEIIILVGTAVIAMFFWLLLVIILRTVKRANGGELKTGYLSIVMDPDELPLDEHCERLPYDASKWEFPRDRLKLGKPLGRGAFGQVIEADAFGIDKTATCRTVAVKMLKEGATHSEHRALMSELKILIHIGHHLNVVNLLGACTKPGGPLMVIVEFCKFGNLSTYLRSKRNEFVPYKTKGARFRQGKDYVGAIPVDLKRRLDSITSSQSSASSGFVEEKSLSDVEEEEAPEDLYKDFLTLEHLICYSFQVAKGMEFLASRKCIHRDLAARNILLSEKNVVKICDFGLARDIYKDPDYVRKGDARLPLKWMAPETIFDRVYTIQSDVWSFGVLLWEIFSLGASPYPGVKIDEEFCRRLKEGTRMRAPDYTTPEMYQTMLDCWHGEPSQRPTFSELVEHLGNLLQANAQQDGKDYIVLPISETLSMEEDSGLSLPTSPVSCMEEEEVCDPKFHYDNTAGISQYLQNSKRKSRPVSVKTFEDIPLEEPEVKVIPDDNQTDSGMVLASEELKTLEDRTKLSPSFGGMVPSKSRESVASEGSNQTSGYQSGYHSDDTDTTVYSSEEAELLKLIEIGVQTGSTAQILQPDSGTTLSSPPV

[7] = biological target: Angiopoietin-1 receptor (Homo sapiens) (UniProt Q02763); experiment: Inhibition of TIE2 at 10 uM in presence of ATP at Km level by kinase profiler method
[8] = biological target: Hepatocyte growth factor receptor (Homo sapiens) (UniProt P08581); experiment: Inhibition of MET at 10 uM in presence of ATP at Km level by kinase profiler method
[9] = biological target: Vascular endothelial growth factor receptor 2 (Homo sapiens) (UniProt P35968); experiment: Inhibition of KDR at 10 uM in presence of ATP at Km level by kinase profiler method
[10] = biological target: Fibroblast growth factor receptor 1 (Homo sapiens) (UniProt P11362); experiment: Inhibition of FGFR1 at 10 uM in presence of ATP at Km level by kinase profiler method
Sequence of Fibroblast growth factor receptor 1 (Homo sapiens) (P11362 22-822 limits assumed): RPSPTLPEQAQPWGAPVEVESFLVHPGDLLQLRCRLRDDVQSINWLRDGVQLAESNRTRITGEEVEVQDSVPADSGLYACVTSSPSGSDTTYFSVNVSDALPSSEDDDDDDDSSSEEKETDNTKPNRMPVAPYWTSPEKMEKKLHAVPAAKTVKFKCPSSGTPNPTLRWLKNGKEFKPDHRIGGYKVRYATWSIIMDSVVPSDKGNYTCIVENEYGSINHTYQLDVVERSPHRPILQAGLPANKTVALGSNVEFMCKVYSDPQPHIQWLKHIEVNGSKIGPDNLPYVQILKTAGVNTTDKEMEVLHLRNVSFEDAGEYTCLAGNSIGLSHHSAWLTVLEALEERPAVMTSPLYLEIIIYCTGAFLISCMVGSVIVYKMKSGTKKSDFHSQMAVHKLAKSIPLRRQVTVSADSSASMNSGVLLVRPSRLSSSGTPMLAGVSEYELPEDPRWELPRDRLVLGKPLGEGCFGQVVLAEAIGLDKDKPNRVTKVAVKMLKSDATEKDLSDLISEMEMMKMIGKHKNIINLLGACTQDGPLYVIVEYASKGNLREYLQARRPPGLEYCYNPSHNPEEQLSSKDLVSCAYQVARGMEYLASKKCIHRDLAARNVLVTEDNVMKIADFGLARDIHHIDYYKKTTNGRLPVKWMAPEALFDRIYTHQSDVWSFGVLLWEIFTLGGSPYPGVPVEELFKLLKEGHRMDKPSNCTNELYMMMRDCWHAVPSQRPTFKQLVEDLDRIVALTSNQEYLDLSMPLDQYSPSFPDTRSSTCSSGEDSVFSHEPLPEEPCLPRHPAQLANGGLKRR

[11] = biological target: Insulin-like growth factor 1 receptor (Homo sapiens) (UniProt P08069); experiment: Inhibition of IGF1R at 10 uM in presence of ATP at Km level by kinase profiler method
Sequence of Insulin-like growth factor 1 receptor (Homo sapiens) (P08069 31-736 limits assumed): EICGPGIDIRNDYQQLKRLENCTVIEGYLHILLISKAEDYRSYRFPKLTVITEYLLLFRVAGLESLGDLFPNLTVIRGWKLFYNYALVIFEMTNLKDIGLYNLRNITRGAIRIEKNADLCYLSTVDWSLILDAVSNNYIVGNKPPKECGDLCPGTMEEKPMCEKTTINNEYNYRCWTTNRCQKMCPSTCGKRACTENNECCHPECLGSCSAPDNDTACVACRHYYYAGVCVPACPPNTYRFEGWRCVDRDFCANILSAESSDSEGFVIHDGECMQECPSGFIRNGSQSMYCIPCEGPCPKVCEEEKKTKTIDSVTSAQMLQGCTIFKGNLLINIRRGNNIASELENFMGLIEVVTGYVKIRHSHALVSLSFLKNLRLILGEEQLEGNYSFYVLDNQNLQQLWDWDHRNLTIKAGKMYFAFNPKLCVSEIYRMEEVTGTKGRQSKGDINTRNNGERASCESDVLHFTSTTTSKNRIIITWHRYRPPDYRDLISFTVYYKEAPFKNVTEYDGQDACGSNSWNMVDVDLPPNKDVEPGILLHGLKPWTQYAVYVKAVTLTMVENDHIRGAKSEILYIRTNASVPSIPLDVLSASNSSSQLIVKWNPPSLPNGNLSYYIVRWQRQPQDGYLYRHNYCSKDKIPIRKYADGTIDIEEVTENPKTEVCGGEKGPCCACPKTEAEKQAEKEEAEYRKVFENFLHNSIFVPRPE
Sequence of Insulin-like growth factor 1 receptor (Homo sapiens) (P08069 741-1367 limits assumed): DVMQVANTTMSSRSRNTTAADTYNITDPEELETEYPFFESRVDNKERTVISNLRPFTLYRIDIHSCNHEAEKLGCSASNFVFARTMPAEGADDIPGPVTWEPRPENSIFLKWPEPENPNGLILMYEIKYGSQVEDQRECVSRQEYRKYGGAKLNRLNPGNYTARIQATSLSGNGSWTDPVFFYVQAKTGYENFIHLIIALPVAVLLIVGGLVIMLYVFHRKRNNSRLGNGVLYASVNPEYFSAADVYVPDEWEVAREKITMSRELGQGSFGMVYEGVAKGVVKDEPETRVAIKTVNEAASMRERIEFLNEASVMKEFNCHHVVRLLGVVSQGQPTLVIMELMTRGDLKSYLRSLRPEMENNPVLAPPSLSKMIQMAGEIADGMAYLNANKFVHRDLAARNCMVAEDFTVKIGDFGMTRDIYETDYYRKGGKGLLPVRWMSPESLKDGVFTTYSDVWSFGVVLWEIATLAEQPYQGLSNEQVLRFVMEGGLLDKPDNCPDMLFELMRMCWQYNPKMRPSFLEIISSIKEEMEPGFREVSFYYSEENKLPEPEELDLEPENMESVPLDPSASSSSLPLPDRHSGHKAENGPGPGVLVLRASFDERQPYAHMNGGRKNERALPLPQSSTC

[12] = biological target: Receptor tyrosine-protein kinase erbB-2 (Homo sapiens) (UniProt P04626); experiment: Inhibition of ErbB2 at 10 uM incubated for 60 mins using poly(Glu,Tyr)4:1 substrate and 10 uM ATP by ELISA; how it was run: as §1
HEY = experiment: Cytotoxicity against human HEY cells incubated for 72 hrs by MTT assay; type: functional, cell-based
[13] = Therapeutic index, ratio of CC50 for human C8166 cells to EC50 for HIV1 3B; type: cell-based; details: read-out: Ratio CC50/EC50
How it was run: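 Therapeutic index was calculated as the C8166 MTT CC50 divided by the HIV-1 IIIB syncytium-reduction EC50.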

[14] = Toxicity against human C8166 cells incubated for 72 hrs by MTT assay; type: cell-based
How it was run: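 C8166 cells were seeded with serial compound dilutions in triplicate and incubated at 37 °C, 5% CO2 for 72 h. MTT (5 mg/mL in PBS) was added for 4 h, and formazan was dissolved in 50% DMF-20% SDS. Absorbance was read at 595/630 nm. CC50 was taken from the dose-response curve.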

[15] = system: Human immunodeficiency virus 1; experiment: Antiviral activity against HIV1 3B infected in human C8166 cells assessed as reduction in virus-induced cytopathogenicity measured after 3 days by syncytium reduction assay; type: functional, organism-based; details: Human immunodeficiency virus 1, 3B, C8166, 72 h
How it was run: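 C8166 cells (4 × 10⁵ mL⁻¹), grown in RPMI-1640 with 10% heat-inactivated FCS and kept in log phase, infected with HIV-1 IIIB at MOI 0.06 in the presence of serial compound dilutions. AZT served as positive control. After 3 days, syncytia were counted by inverted microscope. EC50 was derived from percent inhibition of syncytium number relative to infected control.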

[16] = biological target: T1, Human immunodeficiency virus type 1 integrase (Human immunodeficiency virus 1, UniProt Q7ZJM1); experiment: Inhibition of HIV1 integrase strand transfer activity using [32P]-labeled linear oligonucleotide substrate
T1 sequence (Q7ZJM1 whole entry): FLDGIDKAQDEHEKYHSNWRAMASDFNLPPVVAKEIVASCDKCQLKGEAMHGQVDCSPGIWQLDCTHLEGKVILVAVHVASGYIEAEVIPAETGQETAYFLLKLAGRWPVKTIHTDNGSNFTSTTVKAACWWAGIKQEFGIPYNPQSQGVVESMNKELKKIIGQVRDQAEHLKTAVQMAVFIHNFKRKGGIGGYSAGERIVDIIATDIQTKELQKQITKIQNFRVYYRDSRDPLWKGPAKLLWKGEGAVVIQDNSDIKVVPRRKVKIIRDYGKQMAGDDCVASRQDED

[17] = biological target: T1, Human immunodeficiency virus type 1 integrase; experiment: Inhibition of HIV1 integrase 3'-processing activity using [32P]-labeled linear oligonucleotide substrate
[18] = system: Tyrosine-protein kinase ABL1 (Homo sapiens), P00519 [T315I]; experiment: Inhibition of Abl T315I mutant at 10 uM in presence of ATP at Km level by kinase profiler method
[19] = biological target: T2, Aurora kinase A (Homo sapiens) (UniProt O14965); experiment: Inhibition of Aurora A kinase at 10 uM in presence of ATP at Km level by kinase profiler method
T2 sequence (whole entry): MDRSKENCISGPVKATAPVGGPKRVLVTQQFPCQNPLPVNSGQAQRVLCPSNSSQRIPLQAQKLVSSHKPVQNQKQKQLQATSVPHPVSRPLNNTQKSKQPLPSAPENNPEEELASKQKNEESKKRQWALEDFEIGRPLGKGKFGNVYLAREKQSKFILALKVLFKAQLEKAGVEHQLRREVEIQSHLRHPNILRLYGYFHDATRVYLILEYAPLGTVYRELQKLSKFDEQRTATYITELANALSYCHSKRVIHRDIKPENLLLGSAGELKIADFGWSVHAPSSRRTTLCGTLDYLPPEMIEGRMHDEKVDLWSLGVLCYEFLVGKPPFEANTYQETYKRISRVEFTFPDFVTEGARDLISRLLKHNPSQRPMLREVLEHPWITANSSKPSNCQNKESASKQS

[20] = biological target: Tyrosine-protein kinase Lck (Homo sapiens) (UniProt P06239); experiment: Inhibition of LCK at 10 uM in presence of ATP at Km level by kinase profiler method
Sequence of Tyrosine-protein kinase Lck (Homo sapiens) (P06239 2-509 limits assumed): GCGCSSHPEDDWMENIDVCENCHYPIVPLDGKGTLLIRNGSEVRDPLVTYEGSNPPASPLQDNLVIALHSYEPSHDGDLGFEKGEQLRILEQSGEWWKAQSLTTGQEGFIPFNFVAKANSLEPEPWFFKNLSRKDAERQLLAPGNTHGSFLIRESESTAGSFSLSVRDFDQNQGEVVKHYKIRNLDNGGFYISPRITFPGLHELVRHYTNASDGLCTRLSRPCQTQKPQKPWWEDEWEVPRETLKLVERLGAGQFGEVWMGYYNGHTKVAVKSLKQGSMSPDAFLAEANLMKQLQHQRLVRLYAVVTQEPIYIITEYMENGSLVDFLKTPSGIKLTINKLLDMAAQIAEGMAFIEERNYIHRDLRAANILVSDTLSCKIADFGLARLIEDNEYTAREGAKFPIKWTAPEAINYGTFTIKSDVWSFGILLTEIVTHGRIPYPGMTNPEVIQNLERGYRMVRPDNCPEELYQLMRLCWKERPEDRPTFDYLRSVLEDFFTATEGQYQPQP

SMILES | inhibition [1] | inhibition [6] | inhibition [12] | EC50 [15] | IC50 [16] | IC50 [17] | IC50 (LNCaP) | IC50 (HT-29) | IC50 (MCF7) | IC50 (SK-BR-3) | IC50 (HCT-116 [3]) | IC50 (HCT-116 [4]) | IC50 (MDA-MB-435 [5]) | selectivity ratio [13] | CC50 at 72 h [14] | other results
NCCCCCCNc1c(C(=O)NCc2ccc(F)cc2)nc(Br)c2cccnc12 | 18% | 0% |  |  |  |  | 8 µM | 5 µM | 2 µM | 3 µM | 7 µM | > 10 µM | 6 µM |  |  | inhibition (MDA-MB-435 [2]): Active
COc1ccc(CNC(=O)c2nc(Br)c3cccnc3c2N[C@H]2CC[C@H](N)CC2)cc1 | 76% | 2% | 0% |  |  |  |  |  |  | 5 µM | 3 µM |  | 5 µM |  |  | inhibition [7]: Active; inhibition [8]: Active; inhibition [9]: Active; inhibition [10]: Active; inhibition [11]: Active; IC50 (HEY): 4 µM
NCCCNc1c(C(=O)NCc2ccc(F)cc2)ncc2cccnc12 | 15% | 10% |  |  |  |  | > 10 µM | > 10 µM | > 10 µM | > 10 µM | > 10 µM | > 10 µM | 16 µM |  |  | 
O=C(NCc1ccc(F)cc1)c1nc(Br)c2cccnc2c1NC1CCNCC1 | 9% | 0% | 1% |  |  |  | 6 µM | 4 µM | 3 µM | 1 µM | 9.2 µM | 6 µM | 7 µM |  |  | inhibition (MDA-MB-435 [2]): Active
CS(=O)(=O)NCCCCCCN(c1nc(C(=O)NCc2ccc(F)cc2)c(O)c2ncccc12)S(C)(=O)=O |  |  |  | 2 nM | 700 nM | 11 µM |  |  | 7 µM |  | 3 µM | 4 µM | 20 µM | 18500 | 37 µM | 
O=C(NCc1ccc(F)cc1)c1nc(N2CCCCS2(=O)=O)c2cccnc2c1O | 13% |  | 8% | 5 nM | 300 nM | 11 µM |  |  | 2 µM |  | 2 µM | 2 µM | 6 µM | 26400 | 132 µM | 
CN(C)CCCNc1c(C(=O)NCc2ccc(F)cc2)nc(Br)c2cccnc12 | 17% | 0% |  |  |  |  | 8 µM | 6 µM | 7 µM | 1 µM | > 10 µM | > 10 µM | 7 µM |  |  | 
N[C@H]1CC[C@H](Nc2c(C(=O)NCc3ccc(Cl)cc3Cl)nc(Br)c3cccnc23)CC1 | 90% | 41% | 13% |  |  |  |  |  |  | 6 µM | 6 µM |  | 5.8 µM |  |  | inhibition [18]: Active; inhibition [19]: Active; inhibition [20]: Active; inhibition [10]: Active; inhibition [11]: Active; IC50 (HEY): 5 µM
O=C(NCc1ccc(F)cc1)c1nc(Br)c2cccnc2c1N1CCNCC1 | 29% | 4% |  |  |  |  | 4.5 µM | 10 µM | 7 µM | 6 µM | > 10 µM | > 10 µM | 8 µM |  |  | 
CS(=O)(=O)Oc1c(C(=O)NCc2ccc(F)cc2)nc(Br)c2cccnc12 |  |  |  | 11800 nM | 13000 nM | > 111 µM |  |  |  |  | > 20 µM | > 20 µM | > 20 µM | 4 | 48 µM | 
N[C@H]1CC[C@H](Nc2c(C(=O)NCc3ccc(Cl)cc3)nc(Br)c3cccnc23)CC1 | 70% | 34% | 0% |  |  |  |  |  |  | 2 µM | 4 µM |  | 1 µM |  |  | inhibition [18]: Active; inhibition [19]: Active; inhibition [20]: Active; inhibition [10]: Active; inhibition [11]: Active; IC50 (HEY): 1 µM

The next lines start with results.

inhibition [1] | inhibition [6] | inhibition [12] | EC50 [15] | IC50 [16] | IC50 [17] | SMILES | IC50 (LNCaP) | IC50 (HT-29) | IC50 (MCF7) | IC50 (SK-BR-3) | IC50 (HCT-116 [3]) | IC50 (HCT-116 [4]) | IC50 (MDA-MB-435 [5]) | selectivity ratio [13] | CC50 at 72 h [14] | other results
 |  |  | 368 nM | 1000 nM | 14 µM | O=C(NCc1ccc(F)cc1)c1nc(NCCc2c[nH]c3ccccc23)c2cccnc2c1O |  |  | 12 µM |  |  |  | 13 µM | 114 | 42 µM | 
7% | 8% | 1% |  |  |  | Nc1ccc(Nc2c(C(=O)NCc3ccc(F)cc3)nc(Br)c3cccnc23)cc1 | 7 µM | > 10 µM | 4 µM | 4 µM | 10 µM | 7 µM | 7 µM |  |  | 
23% |  | 11% | 27 nM | 200 nM | 6 µM | O=CNCCCCCCNc1nc(C(=O)NCc2ccc(F)cc2)c(O)c2ncccc12 |  |  | 19 µM |  | 4 µM | 6 µM | 16 µM | 7370 | 199 µM | 
 |  |  | 3 nM | 700 nM | 34 µM | CS(=O)(=O)NCCCN(c1nc(C(=O)NCc2ccc(F)cc2)c(O)c2ncccc12)S(C)(=O)=O |  |  | > 20 µM |  | 15 µM | 7 µM | > 20 µM | 21300 | 64 µM | 
 |  |  | 48900 nM | 69000 nM | > 100 µM | O=C(NCc1ccc(F)cc1)c1nc(Br)c2cccnc2c1NCCO |  |  |  |  | > 20 µM | > 20 µM | > 20 µM | 4.8 | 232 µM | 
 |  |  | 5020 nM | 31000 nM | > 111 µM | Cc1ccc(S(=O)(=O)Oc2c(C(=O)NCc3ccc(F)cc3)nc(Br)c3cccnc23)cc1 |  |  |  |  | > 20 µM | > 20 µM | > 20 µM | 6.2 | 31 µM | 
